Compound activity as filed in PubChem.
Hits are enriched below; roughly 1.1% of the tested compounds scored in any of these assays.
T cell modulator: modulators of CD8 T cell-vesicle binding, primary screen, mouse 2C CD8+ T cells, flow cytometry. 330,000 tested, 0.068% active. 2C CD8+ T cell-vesicle binding; stronger effect = lower value. response (vesicle binding), % at 7 µM;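 active = response, share of CD8 T cells binding vesicles, and their 90th percentile fluorescence all below set limits, cut at about 80% in these data, passing the limit was not always enough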;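 also: values below 100% mean blocked vesicle binding to the CD8+ T cells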
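incubation = binding step 1.5 h, 37 °C, antibody labelling 20 min, ice | test system = 2C mouse CD8+ T cells | read-out basis = percent CD8+ FL2 mean versus row control | controls = Peptide-free naked vesicles (low) and QL9 vesicles with 0.7% DMSO vehicle (high) | detection = flow cytometry of vesicle-bound cells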
CaV13 ICDI inh: Disruptors of the CACNA1D IQ motif to Ca2+-dependent inactivation inhibitor domain association, primary screening, Förster resonance energy transfer in intact living … | 340,000 tested, 0.098% active | AID 743397 | inhibition, % at 12.3 µM | HEK cells, CFP/YFP FRET ICDI-IQ, plate reader, 10 min; percent FRET-ratio fall versus neutral wells;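 active = mean replicate inhibition of at least 30% and at least 1% of replicates passing that level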
procasp3 activ: activators of human procaspase-3 D3A mutant, primary screen, biochemical, absorbance, PC-3 D3A mutant, single concentration; Caspase-3 (Homo sapiens), P42574; activation, % at 8.5 µM; recombinant procaspase-3 D3A, Ac-DEVD-pNA absorbance 405 nm; AID 463141, 2010; 330,000 tested, 0.11% active;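 active = activation above the mean of all tested compounds plus 3 SD, cut at about 21% in these data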
Target sequence (P42574 whole entry D9A/D28A/D175A): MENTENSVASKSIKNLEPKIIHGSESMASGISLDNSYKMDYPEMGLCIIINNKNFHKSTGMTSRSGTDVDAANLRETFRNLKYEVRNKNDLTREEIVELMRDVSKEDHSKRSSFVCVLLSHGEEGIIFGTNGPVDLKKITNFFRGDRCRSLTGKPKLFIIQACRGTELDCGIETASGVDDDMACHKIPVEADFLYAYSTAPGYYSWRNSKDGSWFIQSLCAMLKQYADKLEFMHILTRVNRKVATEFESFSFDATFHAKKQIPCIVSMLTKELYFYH
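Test system: Procaspase-3 D3A mutant, all three cleavage aspartates alanine | Dosing: Single dose, 8.5 µM nominal compound, 0.8% DMSO | Schedule: 1 h preincubation, 2 h reaction | Technique: 405 nm absorbance of p-nitroaniline, reads at 0 and 120 min | Repeats: One well per compound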
aDG glyco act: activators of alpha-DG glycosylation, primary screen, uHTS, Pro5-aDG cells, AlphaScreen; activation, % at 10 µM; alpha-DG glycosylation AlphaScreen (IIH6); 0% Pro5, 100% B10-LARGE cell signal; 360,000 tested, 0.22% active;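 active = activation of at least 8% versus controls, or a plate z-score of at least 8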;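 also: Pro5 are CHO cells carrying HIG-tagged alpha-DG that lacks glycosylation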
GRK2 aptamer HTS: compounds blocking aptamer binding on GRK2 – biochemical, human GRK2, bead flow cytometry, HTS, primary screen; Beta-adrenergic receptor kinase 1 (Homo sapiens), P25098; FAM-aptamer displacement from GRK2; inhibition of aptamer binding, % at 10 µM; 330,000 tested, 0.59% active;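 active = inhibition of aptamer binding above 40%, roughly 3 SD of noise, on plates passing a quality check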;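 also: median bead fluorescence of bound FAM aptamer so fluorescent compounds give negative values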
proCasp7 act: procaspase-7 activators, primary screen, counter-screen for procaspase-3 activator project, biochemical, absorbance, HTS, human. activation, % at 8.5 µM. 330,000 tested, 0.093% active. AID 463210, 2010. Caspase-7 (Homo sapiens), P55210. recombinant procaspase-7, Ac-DEVD-pNA absorbance 405 nm; D23A/D198A/D206A triple mutant, cannot self-cleave; scale: DMSO 0, 5 µM enzyme 100;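 active = percent activation above the screen-wide mean plus 3 SD, cut at about 25% in these data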
Target sequence (P55210 whole entry D23A/D198A/D206A): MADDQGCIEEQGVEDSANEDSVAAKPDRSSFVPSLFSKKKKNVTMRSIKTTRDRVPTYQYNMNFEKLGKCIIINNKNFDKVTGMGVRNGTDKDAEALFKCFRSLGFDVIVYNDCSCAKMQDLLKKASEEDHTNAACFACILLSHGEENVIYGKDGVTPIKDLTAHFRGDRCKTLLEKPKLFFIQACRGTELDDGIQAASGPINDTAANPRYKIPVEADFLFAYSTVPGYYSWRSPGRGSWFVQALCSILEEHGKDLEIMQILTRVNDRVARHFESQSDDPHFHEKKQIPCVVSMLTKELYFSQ
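Assay system: Uncleavable procaspase-7 mutant enzyme | Input: 2 µM procaspase-7 mutant as dispensed | Timing: 1 h compound preincubation, 2 h substrate cleavage, 25 °C | Repeats: One well per compound | Control set: DMSO wells as 0%, DMSO with 5 µM added PC-7 as 100% | Technique: Epi-absorbance of released pNA at 405 nm, two timepoints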
GRK2 CP1: GRK2 aptamer-displacing inhibitors, retest, confirmation, biochemical, cherry pick 1, bead flow cytometry | shares compounds with GRK2 aptamer HTS | bead-bound GRK2, FAM-aptamer displacement | aptamer displacement, % at 10 µM | 2,000 tested, 4% active | AID 504451, 2011;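 active = aptamer displacement above 40%, near three times the noise of non-fluorescent compounds, on plates passing quality checks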;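 also: negative values mostly reflect intrinsic compound fluorescence rather than true enhancement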
Aptamer quench SP: aptamer fluorescence quenching in GRK2 counter-screen; AID 504580; shares compounds with GRK2 aptamer HTS; 2,000 tested, under 10 active; Carboxyfluorescein RNA aptamer on beads, flow cytometry quenching; stronger effect = lower value; fluorescence response (% of DMSO), % at 10 µM;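 active = compounds that quench the bead-bound fluorescent RNA probe, cutting fluorescence to under half of the solvent control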;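 also: counterscreen run without GRK2 so only probe quenching by compound is measured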
GRK2 CP2: GRK2 aptamer-displacing inhibitors, hit retest, confirmation, biochemical, cherry pick 2, bead flow cytometry. inhibition of aptamer binding, % at 10 µM. 360 tested, under 10 active. shares compounds with GRK2 aptamer HTS. bead-bound GRK2, FAM-aptamer displacement;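 active = inhibition of aptamer binding above 40%, about triple the noise seen with nonglowing compounds, on plates passing quality control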;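 also: negative values mostly come from compounds that fluoresce themselves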
FAM quench CP2: aptamer fluorescence quenching in GRK2 counter-screen. fluorescence response vs DMSO, % at 10 µM. shares compounds with GRK2 aptamer HTS. carboxyfluorescein RNA aptamer beads, flow cytometry quenching; stronger effect = lower value. 360 tested, under 10 active;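 active = response vs DMSO under 50%, meaning signal dropped by over half, treated as fluorescence quencher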;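 also: labelled aptamer on streptavidin beads without GRK2 as a quench counter-screen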
Of the large screens only hits and unclear results are named; the others gave an inactive call (follow-up assays come after a bar, where shown).

Cc1ccccc1C(=O)N1CCC(C(=O)N(C)CC(=O)Nc2cccc(F)c2)CC1	GRK2 aptamer HTS 51 | GRK2 CP2 inactive | FAM quench CP2 inactive
CC1(C)N=C(SCC(=O)Nc2ccc(Cl)cc2)C(c2ccccc2)=N1	none
CC(C)(C)Cc1nnc(NS(=O)(=O)c2ccc([N+](=O)[O-])cc2)s1	GRK2 aptamer HTS 57 | GRK2 CP1 inactive | Aptamer quench SP inactive
O=c1[nH]c(=O)n(C2OC(CO)C(O)C2O)cc1N1CCOCC1 (stereo not drawn)	none (no result: T cell modulator, procasp3 activ, GRK2 aptamer HTS, proCasp7 act)
CSCC[C@H](NC(=O)COc1ccc(Cl)cc1)c1nc2ccccc2[nH]1	GRK2 aptamer HTS 98 | GRK2 CP1 inactive | Aptamer quench SP inactive
COc1cc(C(N)=O)cc(Br)c1OCc1ccccc1	GRK2 aptamer HTS 100 | GRK2 CP2 inactive | FAM quench CP2 inactive
Cc1nnc(SCC(=O)c2ccc(Cl)cc2)s1	none
Cc1c(O)ccc2c(CC(=O)N[C@@H](Cc3ccc(O)cc3)C(=O)O)cc(=O)oc12	none (no result: procasp3 activ, proCasp7 act)
CCCCc1c(-c2ccccc2OC)ncn1Cc1ccc(F)c(F)c1	none (no result: T cell modulator, procasp3 activ, aDG glyco act, GRK2 aptamer HTS, proCasp7 act)
COc1cc(CN2CCN(c3ncc(Cc4ccccc4)cn3)CC2)cc(OC)c1	none (no result: T cell modulator, procasp3 activ, aDG glyco act, GRK2 aptamer HTS, proCasp7 act)
Cc1c(C(=O)N(CCC#N)c2ccccc2)sc2nc3n(c(=O)c12)CCCC3	none
Clc1cc(Cl)cc(Nc2ccccc2CN(C/C=C/c2ccc3c(c2)OCO3)Cc2ccccc2)c1	none (no result: T cell modulator, procasp3 activ, GRK2 aptamer HTS, proCasp7 act)
COC(=O)[C@H](Cc1ccccc1)NC(=O)C1(OC(C)=O)CC(OC(C)=O)C(OC(C)=O)C(OC(C)=O)C1 (stereo partly drawn)	GRK2 aptamer HTS 63 | GRK2 CP1 inactive | Aptamer quench SP inactive
CCOC(=O)C1=C(Nc2ccc(Br)cc2)C(=O)N(CC)C1	none (no result: T cell modulator, procasp3 activ, aDG glyco act, GRK2 aptamer HTS, proCasp7 act)
CC(=O)NCCn1c(C)cc2ccccc21	none
COc1ccc2c(c1)C(=O)N(c1ccccc1C)C(=O)C2(C)C	GRK2 aptamer HTS 78 | GRK2 CP1 inactive | Aptamer quench SP inactive
CC1CN(C(=O)c2cccc(S(=O)(=O)N3CCN(c4ccc(F)cc4)CC3)c2)CC(C)O1 (stereo not drawn)	none
C#CCOCCOCCOCCNc1nc(N2CCN(C(=O)CCCCCCCCCCNC(=O)[C@@H](CCC(=O)O)n3cc(CCCCCN)nn3)CC2)nc(N2CCN(C(=O)CCCCCCCCCCNC(=O)[C@H](CO)n3cc(CCCSC)nn3)CC2)n1	none (no result: CaV13 ICDI inh)
CC1Cc2ccccc2N1C(=O)CSc1nncs1 (stereo not drawn)	GRK2 aptamer HTS 75 | GRK2 CP1 inactive | Aptamer quench SP inactive
Cc1ccc2c(c1)c1nnc(SCC(=O)N3CCN(c4ccc(F)cc4)CC3)nc1n2CC(=O)O	GRK2 aptamer HTS 100 | GRK2 CP2 inactive | FAM quench CP2 inactive
COc1ccc(CC(=O)N(Cc2ccccc2)c2cccc(C)c2)cc1OC	GRK2 aptamer HTS 100 | GRK2 CP2 inactive | FAM quench CP2 inactive
COCCn1c(=S)[nH]c2cc(C(=O)N3CCN(Cc4ccc5c(c4)OCO5)CC3)ccc2c1=O	GRK2 aptamer HTS 45 | GRK2 CP1 inactive | Aptamer quench SP inactive
Cn1c(-c2ccc3nc(N)sc3c2)nc2cc(N)ccc21	GRK2 aptamer HTS 52 | GRK2 CP1 inactive | Aptamer quench SP inactive
Cc1cccc2c1cnn2C(=O)CCC(=O)N1CCC(C)CC1	GRK2 aptamer HTS 70 | GRK2 CP1 inactive | Aptamer quench SP inactive
Fc1ccc(Oc2cnc3ccccc3n2)cc1	none
COc1ccc(S(=O)(=O)N2CCCCC2)cc1NC(=O)CCNC(=O)c1ccc(Cl)cc1	GRK2 aptamer HTS 47.0 | GRK2 CP1 inactive | Aptamer quench SP inactive | GRK2 CP2 inactive | FAM quench CP2 inactive
Cc1ccc(C(=O)OCc2c(C)noc2C)cc1NC(=O)c1ccco1	none | GRK2 CP1 inactive | Aptamer quench SP inactive
CCn1c(CCl)nc2cc(S(=O)(=O)N3CCOCC3)ccc21	none
COC(=O)c1ccc(N)c2c(N)ccc(C(=O)OC)c12	none (no result: T cell modulator, procasp3 activ, aDG glyco act, GRK2 aptamer HTS, proCasp7 act)
CC1(C)N([O-])c2cc([N+](=O)[O-])ccc2[N+]1=O	GRK2 aptamer HTS 68 (no result: aDG glyco act) | GRK2 CP1 inactive | Aptamer quench SP inactive
Cc1cccc(NC(=O)CCS(=O)(=O)c2ccccc2)n1	none | GRK2 CP1 inactive | Aptamer quench SP inactive
O=C(CCCNC(=O)c1ccc(Cl)cc1)Nc1ncccc1O	none
O=c1c(=Nc2ccccc2O)c(=O)c2ccccc12	GRK2 aptamer HTS 70 | GRK2 CP1 inactive | Aptamer quench SP inactive
O=C1[C@@H]2Cc3c([nH]c4ccccc34)C(c3cccc(Br)c3)N2C(=O)CN1C1CCN(Cc2ccccc2)CC1 (stereo partly drawn)	none | GRK2 CP1 inactive | Aptamer quench SP inactive
CC(CCC(=O)O)C1CC[C@@]2(C)C3C(=O)CC4C(C)(C)C(O)CC[C@]4(C)C3C(=O)C[C@]12C (stereo partly drawn)	GRK2 aptamer HTS 44 | GRK2 CP1 inactive | Aptamer quench SP inactive
CC(=O)Nc1cccc(-n2nnc(SCC(=O)Nc3ccc(F)c(Cl)c3)n2)c1	GRK2 aptamer HTS 86 | GRK2 CP1 inactive | Aptamer quench SP inactive
COC(=O)c1c(N2C(=O)CC(Sc3ccccc3C(=O)O)C2=O)sc2c1CCCC2 (stereo not drawn)	none
CCOC(=O)c1cc(CN2CCOCC2)oc1-c1ccccc1	GRK2 aptamer HTS 69 | GRK2 CP1 inactive | Aptamer quench SP inactive
COc1cc(C(C)=O)ccc1OCC(=O)Nc1ccccc1N1CCCCC1	none
